# Most compounds without a hit are left out; they make up all but 2.3% or so of the library.
# Pemphigus Ab inh: human desmoglein-3 autoantibody binding inhibition; 310,000 tested, 0.48% active; DSG3-coupled beads, scFv-anti-DSG3-GFP binding, flow cytometry; active compounds read low; AID 588358; binding (percent of control), % at 10 µM;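 active = binding more than 3 SD below its plate's average and above zero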;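 also: hits lower antibody fragment binding to DSG3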
# Target sequence (P32926 whole entry, looked up, the tested form may be a part): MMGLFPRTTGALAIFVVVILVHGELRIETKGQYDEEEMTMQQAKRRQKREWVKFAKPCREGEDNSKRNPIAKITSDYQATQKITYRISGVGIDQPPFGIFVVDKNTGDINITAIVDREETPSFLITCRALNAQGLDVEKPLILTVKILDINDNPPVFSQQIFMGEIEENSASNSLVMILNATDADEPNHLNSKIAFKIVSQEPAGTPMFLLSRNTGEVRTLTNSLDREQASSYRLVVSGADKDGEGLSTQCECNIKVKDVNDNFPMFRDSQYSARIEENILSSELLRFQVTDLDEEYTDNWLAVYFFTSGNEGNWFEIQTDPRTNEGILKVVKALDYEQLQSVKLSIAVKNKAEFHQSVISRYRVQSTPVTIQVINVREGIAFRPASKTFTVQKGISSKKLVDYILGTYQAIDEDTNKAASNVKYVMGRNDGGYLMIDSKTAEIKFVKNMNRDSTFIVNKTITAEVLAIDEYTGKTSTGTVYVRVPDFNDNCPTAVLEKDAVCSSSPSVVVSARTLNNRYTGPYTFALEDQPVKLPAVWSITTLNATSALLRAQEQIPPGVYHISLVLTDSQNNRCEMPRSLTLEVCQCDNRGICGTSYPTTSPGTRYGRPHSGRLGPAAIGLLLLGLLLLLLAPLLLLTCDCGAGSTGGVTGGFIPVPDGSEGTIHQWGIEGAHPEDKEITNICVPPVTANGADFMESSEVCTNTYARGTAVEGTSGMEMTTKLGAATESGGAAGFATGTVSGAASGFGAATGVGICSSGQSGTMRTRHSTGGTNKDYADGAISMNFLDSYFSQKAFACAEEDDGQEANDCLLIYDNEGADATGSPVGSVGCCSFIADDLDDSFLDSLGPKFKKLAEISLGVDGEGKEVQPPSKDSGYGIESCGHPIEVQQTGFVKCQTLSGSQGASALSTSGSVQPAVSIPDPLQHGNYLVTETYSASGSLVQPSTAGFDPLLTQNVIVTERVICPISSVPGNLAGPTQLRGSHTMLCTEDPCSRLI
# T cell HTS: T cell immune modulation candidate. 2C CD8+ T cell-vesicle binding, flow cytometry; active compounds read low. response (vesicle binding), % at 7 µM. 330,000 tested, 0.068% active. AID 2052;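 active = response, share of CD8 T cells binding vesicles, and their 90th percentile fluorescence all below set limits, cut at about 80% in these data, passing the limit was not always enough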;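 also: values below 100% mean blocked vesicle binding to the CD8+ T cells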
#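 Material: 2C TCR transgenic mouse naive CD8+ T cells, MACS-purified. Also added: QL9-charged Drosophila Ld/ICAM-1/B7-1 vesicles. Timing: binding 1.5 h at 37 °C. Measured by: high-throughput flow cytometry with anti-B7-1 and anti-CD8 staining. Read-out: percent CD8+ FL2 mean versus row control. Controls: Unloaded micro-vesicles (low), QL9 vesicles with 0.7% DMSO (high).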
# Mcl-1 Bim block: human Bim-Mcl-1 interaction inhibition | Q07820 | Bead-based flow cytometry, Bim peptide-Mcl-1 binding | inhibition, % at 10 µM | AID 1009 | 190,000 tested, 0.1% active; in the data active = inhibition above about 40%;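 also: 0% = no compound tracer wells and 100% = peptide blocker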
# MCL1-BIM inh: inhibitors of human MCL1 binding to BIM-BH3 peptide; AID 2057; Q07820; GST-MCL1 / FITC-Bim-BH3 fluorescence polarization; inhibition, % at 10.9 µM; 320,000 tested, 0.68% active;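 active = inhibition above the mean inhibition of all tested compounds plus 3 SD, set per campaign, cut at about 40% in these data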;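 also: 0% = DMSO wells and 100% = unlabeled Bim-BH3 peptide control; higher means more loss of mP so more displacement of Bim peptide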
# Mcl1 Bid PPI: Mcl-1/Bid interaction inhibition | 220,000 tested, 0.97% active | inhibition, % at 21.7 µM | TR-FRET Mcl-1/Bid-Dy647 peptide binding, 1536-well | Q07820;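 active = compounds that cut the binding signal by more than half at the single screening dose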;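 also: His-tagged Mcl-1 with europium anti-His antibody binding Bid BH3 peptide; 0% = Mcl-1 plus peptide wells and 100% = peptide-only wells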
# Mcl1-Noxa inh: disrupts binding of human Mcl-1 to Noxa peptide; Q07820; TR-FRET Mcl-1/Noxa peptide binding, 2 h; inhibition, % at 21.7 µM; 220,000 tested, 1.5% active;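 active = compounds that cut the protein-peptide binding signal by more than 50% relative to plate controls in a single-dose test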;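 also: His-tagged Mcl-1 with rhodamine Noxa BH3 peptide and terbium anti-His antibody; 0% = Mcl-1 plus Noxa peptide wells and 100% = peptide-only wells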
# The depositor's hits bear a star; i = inactive; . = not tested or not shown.
SMILES,Pemphigus Ab inh,T cell HTS,Mcl-1 Bim block,MCL1-BIM inh,Mcl1 Bid PPI,Mcl1-Noxa inh
O=C(O)c1ccc(N2CCCCC2)cc1,104.8,i,0.0,2.8,-8.1,7.6
COCCn1c(SCC(=O)Nc2ccccc2C)nc2c(oc3ccccc32)c1=O,96.4,343.5,-4.0,10.8,54.4*,4.6
Cc1nc(-c2ccc(S(=O)(=O)Nc3cccc(Cl)c3)cc2)co1,59.2*,326.1,.,0.6,.,.
CCCN1CC=C2C(C#N)=C(N)C(C#N)(C#N)C(c3cccc(OC)c3OC)C2C1 (centres undefined),126.7,917.7,-5.0,139.9*,-53.6,-38.9
COc1ccc(OC)c(/C=N/c2oc(-c3ccco3)c(-c3ccco3)c2C#N)c1,94.9,398.4,1.0,1.9,-47.6,77.2*
CC(Oc1ccccc1F)C(=O)NCCN1CCCCC1 (centres undefined),103.1,292.8,2.0,1.8,59.2*,-3.5
CCOC(=O)c1sc2nc3c(SCC(=O)O)cc(C(=O)c4cc(F)ccc4O)cn3c(=O)c2c1C,107.2,510.8,1.0,33.4,-130.4,85.7*
O=S(=O)(NCc1ccccc1)c1ccc(S(=O)(=O)N(Cc2ccccn2)Cc2ccco2)cc1,75.7*,266.2,-3.0,2.5,-10.4,10.1
CCOC(=O)N1CCc2cc(OC)c(OC)c3c2c1cc1cc(OC)c(OC)cc13,84.8,.,.,.,.,.
O=C(O)CCCN1C(=O)/C(=C/c2ccc(-c3nc4ccccc4s3)o2)SC1=S,89.0*,282.5,11.0,16.4,53.3*,102.1*
O=C1[C@H](c2ccccc2)[C@@H](c2ccccc2)N1c1ccncc1,94.9,.,.,.,.,.
O=S(=O)(Nc1nc2ccccc2nc1N1CCN(CCO)CC1)c1cc(F)ccc1F,100.7,370.0,.,-7.9,.,.
O=C(Nc1cccc([N+](=O)[O-])c1)C1COc2ccccc2O1 (centres undefined),97.8,445.0,.,-0.6,.,.
COc1ccc(CCNC(=O)c2ccc3nc(-c4ccco4)c(-c4ccco4)nc3c2)cc1OC,96.2,274.6,8.0,30.9,17.7,99.3*
Cn1c2ccccc2c(=O)c2c(=O)n(Cc3ccco3)c(-c3ccc(C(C)(C)C)cc3)nc21,.,259.9,.,1.8,52.0*,-92.0
CC(C)Cn1c(N)c(C(=O)COC(=O)c2cc(-c3ccco3)nc3ccccc23)c(=O)n(C)c1=O,94.0,727.0,1.0,27.4,22.0,97.0*
Cc1ccsc1C(=O)NCCC(c1ccccc1)c1ccccc1,109.0,186.5,0.0,5.4,18.8,4.8
COc1ccc(/C=N/Nc2ccc([N+](=O)[O-])cc2)cc1Cn1cc([N+](=O)[O-])cn1,106.0,224.0,-4.0,-80.7,58.3*,72.0*
COc1ccc2c(c1)c(N=NC(N)=S)c(O)n2CC(=O)c1ccccc1,59.4*,281.2,.,10.6,.,.
N=c1c(C(=O)NCc2ccc3c(c2)OCO3)cc2c(=O)n3ccccc3nc2n1Cc1cccnc1,100.0,331.3,-4.0,3.8,49.9,74.1*
CCN1CCN(C(c2cccs2)C(C)NC(=O)c2cccc(OC)c2)CC1 (centres undefined),84.9,i,.,6.2,.,.
COc1cc(C)c(Cl)cc1S(=O)(=O)N(C)C,94.4,301.9,4.0,8.1,4.8,0.3
CCOC(=O)c1c(N)sc(=S)c2c1CCC2,.,304.9,0.0,46.2*,53.6*,56.6*
O=[N+]([O-])c1ccccc1C=CC=NN=Cc1ccccc1O,-3.9*,.,.,.,.,.
CC(C)C(=O)Nc1c2c(nn1-c1ccc(F)cc1)CSC2,100.4,198.1,.,-3.1,.,.
CCOC(=O)CN1C(=O)S/C(=C/c2ccco2)C1=O,118.0,396.7,.,0.2,.,.
CCOC(=O)c1cccc(NC(=O)c2ccc(-n3cnnn3)cc2)c1,117.8,441.6,.,.,.,.
CCOC(=O)c1sc2nc(NC(=O)COc3ccccc3)sc2c1C,104.1,507.3,-4.0,-0.9,-4.6,55.4*
COc1ccc(CCNC(=O)COc2cc(O)c3c(c2)OC(C)(C)CC3=O)cc1OC,.,304.9,.,-0.3,.,.
COc1ccc(/C=C2\SC(=N)N(c3nccs3)C2=O)cc1OC,86.9,208.7,9.0,4.2,-70.2,4.7
